ChEMBL document CHEMBL4402593, “Fragment-Based Design of Mycobacterium tuberculosis InhA Inhibitors” (J Med Chem, 2020)
pIC50: −log10 of the molar value. Active and inactive are the calls of the source. The calls are words filed in the database; no cut-off is given here.

Tests used:
[1] = target: T1, Enoyl-[acyl-carrier-protein] reductase [NADH] (Mycobacterium tuberculosis) (UniProt P9WGR1); assay: (§1) Inhibition of hexahistidine-SUMO tagged Mycobacterium tuberculosis InhA expressed in Escherichia coli BL21(DE3) at 0.1 mM preincubated for 10 mins with NADH before addition of 2-trans-octanoyl-CoA as substrate and measured after 20 mins by NADH oxidation detection based colorimetric assay relative to control
T1 sequence (whole entry): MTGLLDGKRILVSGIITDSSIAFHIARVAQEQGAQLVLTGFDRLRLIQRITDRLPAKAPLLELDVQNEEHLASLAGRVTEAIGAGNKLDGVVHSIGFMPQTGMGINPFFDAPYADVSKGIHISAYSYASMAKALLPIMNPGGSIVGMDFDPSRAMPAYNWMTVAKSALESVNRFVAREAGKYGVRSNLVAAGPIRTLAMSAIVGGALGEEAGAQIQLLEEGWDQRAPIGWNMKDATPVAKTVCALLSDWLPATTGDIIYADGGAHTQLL
How it was run: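 Percent inhibition at 100 μM: tag-cleaved InhA (100 nM) in 30 mM PIPES pH 7.5, 50 mM NaCl, 0.1 mM EDTA was preincubated 10 min at room temperature with 0.25 mM NADH and compound (1% DMSO). Reaction started with 1.5 mM 2-trans-octanoyl-CoA final. NADH oxidation was read at 340 nm for 20 min.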

[2] = target: T1, Enoyl-[acyl-carrier-protein] reductase [NADH] (Mycobacterium tuberculosis); assay: Binding affinity to hexahistidine-SUMO tagged Mycobacterium tuberculosis InhA expressed in Escherichia coli BL21(DE3) at 1 mM in presence of 0.5 mM NAD+ by NMR spectroscopy
How it was run: (§2)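 Ligand-observed NMR binding (CPMG T2 relaxation, WaterLOGSY, STD): 20 μM InhA (His6-SUMO tag removed by Ulp1, then gel-filtered) with 0.5 mM NAD+ and fragment at 1 mM. All three techniques were run on each fragment to validate thermal-shift hits.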

[3] = target: T1, Enoyl-[acyl-carrier-protein] reductase [NADH] (Mycobacterium tuberculosis); assay: Binding affinity to hexahistidine-SUMO tagged Mycobacterium tuberculosis InhA expressed in Escherichia coli BL21(DE3) at 1 mM in presence of 0.5 mM NAD+ by CPMG NMR analysis; how it was run: as §2
[4] = target: T1, Enoyl-[acyl-carrier-protein] reductase [NADH] (Mycobacterium tuberculosis); assay: Binding affinity to hexahistidine-SUMO tagged Mycobacterium tuberculosis InhA expressed in Escherichia coli BL21(DE3) at 1 mM in presence of 0.5 mM NAD+ by WaterLOGSY NMR analysis; how it was run: as §2
[5] = target: T1, Enoyl-[acyl-carrier-protein] reductase [NADH] (Mycobacterium tuberculosis); assay: as §1, with “2” for “0.1”
How it was run: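 InhA 100 nM in PIPES pH 7.5/NaCl/EDTA was preincubated 10 min with 0.25 mM NADH and fragment (1% DMSO). Reaction started with 1.5 mM 2-trans-octanoyl-CoA. A340 decrease was followed for 20 min.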

[6] = target: T1, Enoyl-[acyl-carrier-protein] reductase [NADH] (Mycobacterium tuberculosis); assay: Inhibition of InhA in Mycobacterium tuberculosis H37Ra assessed as reduction in mycolic acids synthesis by measuring FAME level at 200 uM incubated for 48 hrs using [14C]acetate by TLC based metabolic labeling assay relative to control
How it was run: (§3)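 H37Ra in 7H9/ADC/Tween 80 at OD600 0.290 received compound at 200 μM final (1% DMSO), with isoniazid 40 μM as control. After 24 h, 14C acetate (0.5 μCi/mL) was added for a further 24 h. FAMEs and MAMEs were prepared from whole cells, loaded normalised to OD600, separated by TLC, and detected by autoradiography.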

[7] = target: T1, Enoyl-[acyl-carrier-protein] reductase [NADH] (Mycobacterium tuberculosis); assay: Inhibition of InhA in Mycobacterium tuberculosis H37Ra assessed as reduction in mycolic acids synthesis by measuring MAME level at 200 uM incubated for 48 hrs using [14C]acetate by TLC based metabolic labeling assay relative to control; how it was run: as §3
[8] = target: T1, Enoyl-[acyl-carrier-protein] reductase [NADH] (Mycobacterium tuberculosis); assay: Inhibition of InhA in Mycobacterium tuberculosis H37Ra assessed as accumulation of trehalose monomycolates at 200 uM incubated for 48 hrs using [14C]acetate by TLC based metabolic labeling assay relative to control
How it was run: (§4)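 H37Ra was grown statically at 37 °C in 7H9/ADC/0.05% Tween 80 to OD600 0.290. Compound was added at 200 μM final (1% DMSO), with isoniazid 40 μM as control inhibitor. After 24 h shaking, 14C acetate (0.5 μCi/mL) was added for another 24 h. Total lipids were extracted with chloroform/methanol and washed biphasically. TLC in chloroform/methanol/water 20:4:0.5, then autoradiography.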

[9] = target: T1, Enoyl-[acyl-carrier-protein] reductase [NADH] (Mycobacterium tuberculosis); assay: Inhibition of InhA in Mycobacterium tuberculosis H37Ra assessed as decrease in trehalose dimycolates level at 200 uM incubated for 48 hrs using [14C]acetate by TLC based metabolic labeling assay relative to control; how it was run: as §4
[10] = target: T2, Enoyl-[acyl-carrier-protein] reductase [NADH] (Mycobacterium tuberculosis, UniProt P9WGR1); assay: Inhibition of hexahistidine-SUMO tagged Mycobacterium tuberculosis InhA expressed in Escherichia coli BL21(DE3) at preincubated for 10 mins with NADH before addition of 2-trans-octanoyl-CoA as substrate and measured after 20 mins by NADH oxidation detection based colorimetric assay
T2 sequence (P9WGR1 whole entry): T1 sequence (whole entry)

Work on `NC(=O)c1cccc(NS(=O)(=O)/C=C/c2cccc(C(F)(F)F)c2)c1` yielded an inhibition [1] of 0%.
With `O=C(O)c1ccccc1-n1cccn1` the Activity [2] was “Active”, the Activity [3] was “Active” and the Activity [4] was “Active”. The inhibition [5] was “inactive”.
`NCc1cccc(NS(=O)(=O)c2cc3ccccc3s2)c1` was tested, and the inhibition [6] was “inactive”, the inhibition [7] was “inactive” and the inhibition [8] was “inactive”. For the same compound, the inhibition [9] was “inactive”.
With `O=C(O)/C=C/c1cccc(C(F)(F)F)c1` the Activity [2] was “Active”, the Activity [3] was “Active” and the Activity [4] was “Active”.
With `Cc1c(S(=O)(=O)Nc2cccc(CN)c2)sc2ccc(Cl)cc12` the inhibition [6] was “inactive”, the inhibition [7] was “inactive” and the inhibition [8] was “inactive”. For the same compound, the inhibition [9] was “inactive”.
With `NCc1cccc(NS(=O)(=O)/C=C/c2cccc(C(F)(F)F)c2)c1` the inhibition [6] was “Active”, the inhibition [7] was “Active” and the inhibition [8] was “Active”. The inhibition [9] was “Active”.
In the case of `O=C(O)c1cc2ccccc2cc1O`, the Activity [2] was “Active”, the Activity [3] was “Active” and the Activity [4] was “Active”. For the same compound, the inhibition [5] was “inactive”.
`NCc1cccc(NS(=O)(=O)c2cc3ccccc3o2)c1` was tested, and the pIC50 [10] was 4.66, the inhibition [6] was “inactive” and the inhibition [7] was “inactive”. The inhibition [8] was “inactive” and the inhibition [9] was “inactive”.
For `O=C(O)c1ccccc1C(=O)c1ccc(Cl)c([N+](=O)[O-])c1`, the Activity [2] was “Active”, the Activity [3] was “Active” and the Activity [4] was “Active”. The inhibition [5] was “inactive”.
With `Cc1c(S(=O)(=O)Nc2cccc(CN)c2)sc2ccc(F)cc12` the inhibition [6] was “inactive”, the inhibition [7] was “inactive” and the inhibition [8] was “inactive”. The inhibition [9] was “inactive”.
With `NCc1ccc(NS(=O)(=O)/C=C/c2cccc(C(F)(F)F)c2)cc1` the inhibition [6] was “inactive”, the inhibition [7] was “inactive” and the inhibition [8] was “inactive”. The inhibition [9] was “inactive”.
`O=C(O)CCc1cccc(Cl)c1` was tested, and the Activity [2] was “Active”, the Activity [3] was “Active” and the Activity [4] was “Active”. The inhibition [5] was “inactive”.
`NNC(=O)c1ccncc1` gave an inhibition [6] of 100% and an inhibition [7] of 100%.
